CHO parental Ca: signal in parental CHO cells, OX1R antagonist counter-screen; parental CHO-K1, ATP-induced calcium, Fluo-8 fluorescence; inhibition, % at 5.6 µM; hit rate 0.63% among 330,000;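 active means inhibition above that plate's mean sample inhibition plus 3 SD, cut at about 26% in these data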;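 further: 0% = ATP-challenged DMSO wells and 100% = DMSO wells without ATP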
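Assay system: parental CHO cells; Read-out basis: percent inhibition of ATP-evoked calcium rise, normalized to controls; Benchmarks: ATP and no-ATP DMSO wells; Compound dosing: single nominal dose of 5.6 µM per compound; Signal: Fluo-8 calcium dye fluorescence; Also added: ATP as calcium-mobilizing challenge; Repeats: singlicate.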
TAAR1 agonist: agonists of human TAAR1. Q96RJ0. CHO RD-HGA16 TAAR1, Fluo-8 calcium fluorescence; vehicle wells 0%, saturating PEA agonist 100%. activation, % at 3 µM. hit rate 0.99% among 360,000;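 active means activation above the mean activation of all test compounds in the run plus 3 SD, cut at about 38% in these data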
Target sequence (Q96RJ0 whole entry, looked up): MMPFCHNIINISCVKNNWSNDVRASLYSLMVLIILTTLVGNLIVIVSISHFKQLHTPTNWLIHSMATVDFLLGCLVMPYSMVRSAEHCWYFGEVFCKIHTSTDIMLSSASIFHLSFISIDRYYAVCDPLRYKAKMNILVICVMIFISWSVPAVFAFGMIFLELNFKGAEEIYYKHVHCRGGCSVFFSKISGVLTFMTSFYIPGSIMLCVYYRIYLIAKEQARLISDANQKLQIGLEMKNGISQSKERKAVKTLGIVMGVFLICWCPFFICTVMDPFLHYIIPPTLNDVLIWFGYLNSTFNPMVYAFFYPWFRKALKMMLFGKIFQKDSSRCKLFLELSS
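Test system: RD-HGA16 (CHO) cells co-expressing Gα16 and hTAAR1 / Benchmarks: DMSO vehicle as 0%, PEA at EC100 as 100% / Repeats: no replicates (n 1) / Measure: % activation from peak over basal fluorescence ratio, DMSO-to-PEA scaled / Timing: 17-24 h plating, Fluo-8 75 min 37 °C, 30 min RT / Technique: kinetic Fluo-8 calcium fluorescence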
GPR7 antag: human neuropeptides B/W receptor 1 antagonism; P48145; GPR7-expressing cells, fluorescence antagonist assay; inhibition, % at 4.4 µM; hit rate 1.1% among 290,000; AID 1861; in the data active means inhibition above about 16%, passing the limit was not always enough;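 further: cells stimulated with the agonist NPW; 0% = agonist with vehicle and 100% = vehicle without agonist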
OX1R antag-1: blocks the human orexin 1 receptor. O43613. CHO/OX1R cells, Fluo-8 calcium fluorescence, orexin A. inhibition, % at 5 µM. hit rate 0.43% among 330,000. AID 434989;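 active means inhibition above its plate's threshold, mean inhibition of all tested compounds on the plate plus 3 SD, cut at about 37% in these data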;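 further: 0% = orexin A challenge wells and 100% = SB-334867-A antagonist wells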
Target sequence (O43613 whole entry, looked up): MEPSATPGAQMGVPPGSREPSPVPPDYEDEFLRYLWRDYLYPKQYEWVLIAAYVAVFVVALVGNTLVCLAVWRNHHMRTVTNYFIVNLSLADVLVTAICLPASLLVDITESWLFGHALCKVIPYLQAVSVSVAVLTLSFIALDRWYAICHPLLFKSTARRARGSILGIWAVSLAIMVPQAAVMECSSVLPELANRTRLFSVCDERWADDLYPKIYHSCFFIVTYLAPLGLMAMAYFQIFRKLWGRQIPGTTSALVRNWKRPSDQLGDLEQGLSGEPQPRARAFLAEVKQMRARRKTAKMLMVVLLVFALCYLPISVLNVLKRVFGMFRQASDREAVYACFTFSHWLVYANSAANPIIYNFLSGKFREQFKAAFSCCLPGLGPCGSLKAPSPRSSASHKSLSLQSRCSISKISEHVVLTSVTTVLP
OX1R antag-2: antagonists of human orexin 1 receptor (OX1R) | O43613 | OX1R-expressing cells, FRET antagonist read-out | inhibition, % at 6.6 µM | hit rate 1.8% among 330,000 | AID 485270; in the data active means inhibition mostly above about 38%, no sharp cut-off; inactive means mostly below about 40%;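 further: 0% = agonist challenge alone and 100% = reference antagonist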
TAAR1 antagonist: antagonists of human TAAR1; inhibition, % at 3 µM; CHO RD-HGA16 TAAR1, Fluo-8 calcium fluorescence, antagonist; Q96RJ0; AID 624466; hit rate 1.5% among 360,000;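 active means inhibition above a per-plate cutoff, the mean inhibition of test compounds on that plate plus 3 SD, cut at about 49% in these data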;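 further: 0% = DMSO plus EC80 beta-PEA response and 100% = DMSO alone without agonist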
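System: CHO RD-HGA16 cells bearing hTAAR1. Reagent: EC80 β-phenethylamine stimulus. Schedule: seeding 17-24 h prior, 75-min 37 °C, 30-min RT dye loading. Signal: Fluo-8 intracellular calcium dye fluorescence, real-time kinetic reads. Read-out: % inhibition from peak post-agonist over basal fluorescence ratio. Benchmarks: vehicle wells and EC80 agonist wells. Replicates: n of 1.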
TAAR1 ag conf: human TAAR1 agonism, confirmed | activation, % at 3 µM | shares compounds with TAAR1 agonist | hit rate 82% among 2,400 | CHO RD-HGA16 TAAR1, Fluo-8 calcium fluorescence; scaled: DMSO 0%, maximal phenethylamine 100%;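 active means activation above a cutoff set at the run's mean compound activation plus 3 SD, cut at about 39% in these data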
Ga16 ag counter: nonselective agonist in parental cells, TAAR1 agonist counter-screen | hit rate 50% among 2,400 | activation, % at 3 µM | AID 651787 | CHO-Ga16 parental, Fluo-8 calcium fluorescence; normalized to maximal ATP response, DMSO zero | shares compounds with TAAR1 agonist;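 active means activation above the run cutoff, the mean activation over all tested wells plus 3 SD, cut at about 12% in these data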;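 further: 0% = DMSO wells and 100% = maximal ATP response on the peak over basal ratio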
TAAR1 desensitize: human TAAR1 agonist that also desensitizes the receptor | shares compounds with TAAR1 agonist | CHO RD-HGA16 hTAAR1, Fluo-8 calcium, beta-PEA response inhibition | inhibition, % at 3 µM | hit rate 46% among 2,400;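 active means inhibition above the run cutoff, the mean inhibition of all test compounds plus 3 SD, cut at about 49% in these data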;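 further: beta-PEA stimulus applied at its EC80; loss of beta-PEA calcium signal after compound pretreatment read as receptor desensitization; 0% = DMSO with beta-PEA at EC80 and 100% = DMSO alone without agonist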
Ga16 antag count: counter-screen for TAAR1 agonists: nonselective Ga16 antagonists | CHO-Ga16 ATP-induced calcium, Fluo-8 fluorescence | AID 651952 | hit rate 39% among 2,400 | shares compounds with TAAR1 agonist | inhibition, % at 3 µM;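 active means inhibition above the plate's mean compound inhibition plus 3 SD, computed per plate, cut at about 22% in these data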;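 further: 0% = EC80 ATP with DMSO and 100% = DMSO wells without ATP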
* hit, by the source's call; / = not tested or not shown; + = active, no number. Shown are actives, neighbours in structure and some others; about 4.6% of the full set was active somewhere.

SMILES | CHO parental Ca | TAAR1 agonist | GPR7 antag | OX1R antag-1 | OX1R antag-2 | TAAR1 antagonist | TAAR1 ag conf | Ga16 ag counter | TAAR1 desensitize | Ga16 antag count
CC(=O)c1sc(NC(=O)C=C(C)C)nc1C | -2 | 15 | 3 | -9 | 17 | -2 | / | / | / | /
COCCn1nnnc1C(c1ccc(O)c(OC)c1)N1CCc2ccccc2C1 (centres undefined) | -8 | 86* | -3 | -17 | 7 | 84* | 103* | 1 | 97* | 9
COc1ccc(NC(=O)CCc2nc(-c3ccccc3F)no2)cc1 | -12 | 48* | -2 | -2 | 24 | 15 | 67* | 8 | 44 | 20
Cc1ccc(-n2cc(CNCCc3cscn3)c(-c3ccc(F)cc3)n2)cc1 | -26 | 46* | 6 | -17 | 14 | -10 | 57* | 6 | 13 | 7
CCCOc1ccc(-c2c(C(=O)N/N=C/c3ccc(OCC)cc3)nnn2-c2nonc2N)cc1 | -21 | 16 | -6 | -31 | 19 | -25 | / | / | / | /
O=C(CCC(=O)Nc1ccc(F)cc1)N/N=C/c1ccccc1O | -7 | 54* | -1 | -4 | 6 | -8 | 72* | 5 | 48 | 11
COc1ccc(OCC(=O)NNC(=S)NC(=O)c2ccc(Br)o2)cc1 | -8 | 55* | -5 | -8 | -2 | 14 | 34 | 18* | 24 | 21
S=C(NCCc1ccccc1)N1CCn2cccc2C1c1cccnc1 (centres undefined) | -9 | 57* | -8 | -6 | 20 | 13 | 62* | 4 | 37 | 27*
COc1ccc([C@@H]2CC=C(C(=O)O)CN2S(=O)(=O)c2ccc(Cl)cc2)cc1 | -11 | 0 | / | -2 | 11 | 13 | / | / | / | /
Cc1cccc(CN2CCN(C3CN(C4CCCC4)S(=O)(=O)C3)CC2)c1 (centres undefined) | / | 2 | / | / | / | -22 | / | / | / | /
CCn1c(CNc2nc(-c3ccccc3)cs2)nnc1SCC(=O)NCc1ccccc1 | -10 | 12 | -3 | -23 | 20 | -5 | / | / | / | /
Cc1ccc(-c2[nH]nc(N)c2N=Nc2cccc(Cl)c2C)cc1 | / | 27 | 8 | / | / | 1 | / | / | / | /
COc1ccc(C(=O)NC(=S)NNC(=O)c2ccncc2)cc1Br | 1 | 60* | / | -2 | 6 | 14 | 35 | 32* | 22 | 18
N#C/C(=C\Nc1ccc2c(c1)OCCO2)c1nc(-c2ccccc2)cs1 | -4 | 7 | -5 | -7 | 9 | 22 | / | / | / | /
O=C(COC(=O)/C=C/c1ccc(Cl)cc1)Nc1ccccc1 | 8 | 62* | -6 | -6 | 9 | 44 | 15 | 2 | 6 | 6
O=C(NNC(=S)NC(=O)c1ccc(Br)cc1)c1cccc([N+](=O)[O-])c1 | 1 | 135* | 15 | -2 | 2 | 35 | 105* | 88* | 40 | 21
O=C(Cc1cccs1)N[C@@H]1c2ccccc2CC[C@@H]1OCc1ccccc1 | -17 | 59* | / | -17 | 16 | 82* | 0 | 6 | 12 | 18
COc1ccc(N=Cc2sc(O)c3ccccc23)cc1 | 46* | 84* | 0 | 67* | 26 | 64* | 46* | 72* | 53* | 69*
Cc1onc(-c2ccccc2)c1C(=O)NC(=S)NNC(=O)c1ccccc1O | 18 | 164* | -10 | 18 | -6 | 57* | 141* | 103* | 100* | 63*
CCCNC(=O)CCC(=O)Nc1ncc(-c2ccc(C)cc2)n1C | -9 | 2 | -5 | -5 | 2 | -1 | / | / | / | /
CCC(=O)N1CCCC(C(=O)NCc2ccc(C(C)C)cc2)CC1 (centres undefined) | / | 1 | / | / | / | 5 | / | / | / | /
O=C(Nc1ccccc1)Nc1nnc([C@H]2C[C@H](O)[C@@H](CO)O2)s1 | / | 44* | / | / | / | 1 | 57* | 1 | 43 | 11
Cc1ccc(C)c(OCC(=O)OCc2csc(CC(=O)Nc3ccccc3C)n2)c1 | / | -1 | / | / | / | 0 | / | / | / | /
CC(Nc1ccnc2cc(Cl)ccc12)c1ccc(S(N)(=O)=O)cc1 (centres undefined) | 2 | 53* | 14 | -4 | 30 | -2 | 69* | 0 | 51* | -2
O=c1[nH]c(CN2CCc3ccccc3C2)nc2ccccc12 | -38 | 7 | -2 | 36 | 31 | 0 | / | / | / | /
SMILES | CHO parental Ca | TAAR1 agonist | GPR7 antag | OX1R antag-1 | OX1R antag-2 | TAAR1 antagonist | TAAR1 ag conf | Ga16 ag counter | TAAR1 desensitize | Ga16 antag count
CN1OC[C@@H]2CN3C(=O)N(c4cccc5ccccc45)c4ccccc4[C@@H]3C[C@@H]21 | / | 2 | / | / | / | -10 | / | / | / | /
Cc1nonc1C(=O)N/N=C/c1ccncc1 | -8 | 3 | -10 | -11 | 14 | -9 | / | / | / | /
COc1cccc(OC)c1C(=O)NCCc1ccccc1 | 1 | 81* | / | -3 | 14 | 8 | 80* | 0 | 63* | 6
COc1ccc(S(=O)(=O)N2CCOC2CNC(=O)C(=O)NCCCN(C)C)cc1C (centres undefined) | -15 | -1 | -25 | -6 | 5 | -13 | / | / | / | /
O=C1C(SCCO)=C(SCCO)C(=O)c2ccccc21 | 48* | 67* | / | 47* | 67* | 84* | 71* | 49* | 83* | 74*
Cc1cc(NC(=O)c2ccc3c(c2)C(=O)N(C2CCCCC2)C3=O)no1 | -11 | 3 | 3 | -7 | 10 | -15 | / | / | / | /
CCOC(=O)C1(CC2CCCCO2)CCN(Cc2cc3ccccc3[nH]2)CC1 (centres undefined) | 36* | 149* | 96* | 53* | 9 | 105* | 114* | 98* | 104* | 95*
COc1ccccc1N1CCN(C(=O)c2cccc3c(=O)c(C)c(-c4ccccc4)oc23)CC1 | -8 | 70* | -6 | 0 | 18 | 60* | 69* | 37* | 48 | 33*
O=C(O)C1C2C=CC(C2)C1C(=O)NCc1ccccn1 (centres undefined) | -10 | / | -3 | -7 | -7 | / | / | / | / | /
CCn1c2ccccc2c2cc(/C=N/NC(=O)c3ccc(O)cc3)ccc21 | -21 | 47* | -10 | 9 | 76* | 30 | 47* | 2 | 29 | 13
N#C/C(=C\c1ccc(-c2ccc(S(=O)(=O)N3CCOCC3)cc2)o1)C(=O)NC1CC1 | 3 | 7 | -16 | -13 | 13 | 21 | / | / | / | /
Cc1ccc(C(=O)N/C(=C/c2cccnc2)C(=O)NCc2ccco2)cc1 | -5 | 5 | 3 | -7 | 16 | 5 | / | / | / | /
CCOC(=O)c1csc(NC(=O)c2cc(-c3ccccn3)nc3ccccc23)n1 | -9 | 8 | / | -15 | -2 | 12 | / | / | / | /
O=[N+]([O-])c1cccnc1N1CCOCC1 | 0 | 5 | 0 | 6 | 10 | 10 | / | / | / | /
